Rows were chosen to be rich in hits. Some 9.4% of all compounds tested hit in one or more screens of this group.
Lmaj promast: inhibitors of Leishmania major promastigote growth | Leishmania major promastigotes, resazurin fluorescence viability | hit rate 9% among 200,000 | inhibition, % at 10 µM | AID 1063; in the data active = inhibition above about 50%;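 also: promastigotes grown with compound for 44 hours at 28 °C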
CSC inhib: blocks cancer stem cells. hit rate 1.1% among 300,000. cancer stem cell-like cells viability, luminescence. inhibition, % at 7.5 µM; in the data active = inhibition above about 75%; tested in HMLE shEcad cells
T cruzi inh: blocks replication of Trypanosoma cruzi | inhibition, % (no concentration beside the values) | T. cruzi beta-gal in NIH3T3, luminescence, 90 h | hit rate 1.4% among 300,000 | AID 1885;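 active = mean inhibition across valid replicates above about 55%, limit read from the data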;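 also: signal also drops with host cell toxicity which is not excluded here; higher percent means less beta-gal luminescence so fewer parasites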
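Read-out: Parasite load inhibition, % | Test system: Mouse NIH/3T3 fibroblasts infected with β-gal-expressing T. cruzi Tulahuen C4 | Amount: 5,000 cells/well | Medium: DMEM, 2% fetal bovine serum | Signal: GalScreen β-gal luminescence, detergent lysis, 60 min | Timing: 3 h attach, ≥90 h co-culture | Also added: Tulahuen C4 trypomastigotes, 5000/well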
Mdm2-MdmX inh: human Mdm2/MdmX binding inhibition. SaOS-2 split-luciferase Mdm2/MdmX complementation, luminescence. hit rate 3% among 330,000. inhibition, % at 8 µM. AID 485346;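 active = inhibition of at least 50% at 8 µM in the primary screen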
Target sequence (O15151 whole entry, looked up): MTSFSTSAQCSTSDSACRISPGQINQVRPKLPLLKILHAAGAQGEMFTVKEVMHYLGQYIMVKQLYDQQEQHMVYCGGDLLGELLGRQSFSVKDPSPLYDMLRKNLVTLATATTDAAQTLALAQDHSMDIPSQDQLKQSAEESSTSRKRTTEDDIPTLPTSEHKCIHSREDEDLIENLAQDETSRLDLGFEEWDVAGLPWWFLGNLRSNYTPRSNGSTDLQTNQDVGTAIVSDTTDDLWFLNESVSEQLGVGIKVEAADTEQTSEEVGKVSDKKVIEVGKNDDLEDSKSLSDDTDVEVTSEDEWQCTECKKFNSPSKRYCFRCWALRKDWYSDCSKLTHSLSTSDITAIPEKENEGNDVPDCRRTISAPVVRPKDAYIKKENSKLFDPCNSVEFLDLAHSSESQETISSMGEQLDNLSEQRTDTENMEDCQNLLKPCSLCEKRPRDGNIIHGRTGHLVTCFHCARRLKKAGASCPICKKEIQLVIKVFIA
Target sequence (Q00987 whole entry, looked up): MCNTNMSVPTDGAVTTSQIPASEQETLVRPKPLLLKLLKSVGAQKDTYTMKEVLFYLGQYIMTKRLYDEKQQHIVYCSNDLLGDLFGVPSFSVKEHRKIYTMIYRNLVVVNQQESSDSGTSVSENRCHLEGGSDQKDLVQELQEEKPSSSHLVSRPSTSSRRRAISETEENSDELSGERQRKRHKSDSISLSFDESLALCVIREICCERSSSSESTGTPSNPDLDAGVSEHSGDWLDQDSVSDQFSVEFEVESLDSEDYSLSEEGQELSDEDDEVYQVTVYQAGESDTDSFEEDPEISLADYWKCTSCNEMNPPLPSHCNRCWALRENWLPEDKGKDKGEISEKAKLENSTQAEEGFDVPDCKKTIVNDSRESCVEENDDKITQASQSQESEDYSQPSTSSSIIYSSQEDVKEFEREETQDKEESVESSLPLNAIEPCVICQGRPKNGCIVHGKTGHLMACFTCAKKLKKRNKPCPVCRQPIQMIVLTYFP
SKKanGAS inh: blocks kanamycin growth of S. pyogenes SKKanGAS strain; BacTiter-Glo, 6 h; inhibition, % at 7.5 µM; hit rate 1.3% among 300,000; AID 1662;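 active = mean replicate score, as percent of positive control median, at least 50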;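 also: strain carries kanamycin resistance gene driven by streptokinase promoter and grows in 40 µg/ml kanamycin; loss of luminescence reflects streptokinase promoter inhibition or plain growth inhibition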
Beta cell apopt: blocks beta cell apoptosis | hit rate 0.8% among 300,000 | AID 435005 | protection from apoptosis, % (concentration not given with the values) | INS-1E cytokine-induced death, ATP luminescence, 48 h; percent of positive-control rescue, neutral wells zero;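 active = Every replicate reaches about 75%, or at least half do and their mean reaches it too, limit read from the data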;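 also: higher means more ATP so stronger rescue from cytokine killing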
A number is an active result; – = inactive; · = no result given.

SMILES | Lmaj promast | CSC inhib | T cruzi inh | Mdm2-MdmX inh | SKKanGAS inh | Beta cell apopt
COc1ccc(C(=O)NNC(=O)C2=NN(c3ccccc3)C(=O)CC2)cc1 | · | – | – | – | – | –
O=C(NC(=S)Nc1ccc2nc[nH]c2c1)c1ccccc1 | · | – | – | – | – | –
CC(=O)Nc1ccc(S(=O)(=O)NC2(C(F)(F)F)NC(=O)N(Cc3ccccc3)C2=O)cc1 (stereo unspecified) | · | – | – | – | – | ·
Cc1cnc(NC(=O)Nc2ccc(OCc3ccccc3)cc2)c(Br)c1 | · | – | – | – | – | –
CSc1ccccc1C(=O)Nc1cc(C)ccc1C | – | 78.2 | – | – | – | –
O=c1[nH][nH]c(-c2ccccc2O)c1C(C[N+](=O)[O-])c1cccc(Cl)c1 (stereo unspecified) | 100 | – | – | – | – | –
O=C(CSc1nc2ccccc2s1)N1N=C(c2cccs2)CC1c1ccc(F)cc1 (stereo unspecified) | – | – | 56 | – | – | –
O=[N+]([O-])c1ccccc1CNC(Cc1ccccc1)c1ccccc1 (stereo unspecified) | 90.4 | – | – | – | – | –
CCN(CC)S(=O)(=O)c1cc(-c2nn(C)c(=O)c3ccccc23)ccc1C | 87.1 | – | – | – | – | –
COc1ccc(Cc2noc(CN3CCCN(Cc4ccc(F)cc4)CC3)n2)cc1OC | 77.2 | – | 78.4 | – | – | –
COc1ccccc1NC(=O)NCc1nc(-c2ccc(C(F)(F)F)cc2)no1 | · | – | – | – | – | –
COC(=O)c1ccc(NN=Nc2ccc(C)cc2)cc1 | – | – | – | – | – | –
Oc1ccc(/C=N/Nc2ccc3ccccc3c2)c(O)c1 | 85.1 | – | – | – | 51.9 | –
Cc1c(CCOC(=O)c2ccccc2)sc[n+]1CC(=O)c1ccc(Br)cc1 | · | · | – | – | – | –
Cc1ccc(Nc2nc(CSc3nnc(-c4cccnc4)n3-c3ccccc3F)cs2)cc1 | 89.1 | – | – | – | – | –
O=[N+]([O-])c1c(NCCCO)cc(Sc2ccc(Cl)cc2)c2nonc12 | – | 88 | – | · | – | –
O=C1/C(=N\S(=O)(=O)c2cccs2)C([n+]2ccccc2)=C([O-])c2ccccc21 | · | – | – | – | – | 97.1
C=CCc1cc(Cl)ccc1OCCOCCN(C)C | 100 | – | – | – | – | –
CCC(Sc1nc2ccccc2o1)C(=O)Nc1nnc(C)s1 (stereo unspecified) | 55.5 | – | – | – | – | –
CC1CCC(NC(=O)N(CCCl)N=O)CC1 (stereo unspecified) | · | – | – | – | – | –
CN(C)S(=O)(=O)c1ccc(Cl)c(NC(=O)CN2CCCCCC2)c1 | – | – | – | – | – | –
CCOc1ccc(CN(C)C(=O)c2cc(S(=O)(=O)N3CCCC3)ccc2C)cc1 | · | – | · | – | · | –
CCOc1ccccc1NC(=S)N1CCN(c2nc(-c3ccc(F)cc3)cs2)CC1 | 90 | – | – | – | – | –
O=C(c1ccco1)N1CCN(C(=O)c2cc(-c3ccncc3)nc3ccc(Br)cc23)CC1 | – | – | 56.4 | – | – | –
Cc1onc(-c2ccccc2Cl)c1C(=O)N1CCc2ccccc2C1 | 96.3 | – | – | – | – | –
SMILES | Lmaj promast | CSC inhib | T cruzi inh | Mdm2-MdmX inh | SKKanGAS inh | Beta cell apopt
Cc1c(CN(C)C(=O)c2sc3cc(Cl)ccc3c2Cl)cnn1C | – | – | – | – | – | –
O=C(COC(=O)COc1ccc2c(c1)CCC2)Nc1ccccc1C(F)(F)F | · | – | · | – | · | –
CCN1C(=O)[C@H]2[C@@H](c3ccc(-c4cccc(Cl)c4)cc3)N[C@@](Cc3ccccc3)(C(=O)OC)[C@H]2C1=O | · | – | 55 | – | – | –
Cc1ccc(Nc2cc(-c3ccccc3)nc3ncnn23)cc1 | · | – | – | – | – | –
O=c1c2c(nc3c(-c4ccccc4)c[nH]n13)CCC2 | – | – | – | – | – | –
COc1ccc(Sc2ccc(/C=C3\C(=O)NN(c4ccccc4)C3=O)o2)cc1 | 56 | – | – | – | – | –
OCC1(Cc2ccccc2)CCCN(Cc2ccc(-c3ccco3)cc2)C1 (stereo unspecified) | 80.2 | – | – | – | – | –
O=C(/C=C/c1ccc([N+](=O)[O-])cc1)/C=C/c1ccco1 | · | 76.0 | – | – | – | –
Cc1nn(CCOc2cccc(Cl)c2)c(C)c1[N+](=O)[O-] | · | – | – | – | – | –
Cc1nnc(SCC2=C(C(=O)O)N3C(=O)C(NC(=O)Cn4ncc(Cl)c4C)C3SC2)s1 (stereo unspecified) | – | – | – | – | 106 | –
COc1ccc(OC)c(C(=O)C2COC(=O)C2)c1 (stereo unspecified) | 55.8 | · | – | – | – | –
CN1C(C(=O)Nc2ccc(OC(F)(F)F)cc2)=CC(c2ccc3c(c2)OCO3)=NS1(=O)=O | · | – | – | – | – | –
COc1cccc(CN2CCN(c3nc4nonc4nc3NC3CC3)CC2)c1 | – | – | – | – | – | –
CCCCN1C(=O)/C(=C(/C#N)C(=O)N2CCCC2)c2ccccc21 | · | – | – | – | – | –
CCc1ccc(-n2c(=S)sc3c(=O)n(-c4ccccc4)c(SCC(=O)O)nc32)cc1 | · | · | – | – | – | ·
CCOc1cc(/C=C/c2cc(C(=O)O)c3ccccc3n2)ccc1O | 75.5 | – | – | – | – | –
COc1cccc(OC)c1OCCCCN1CCCCC1 | · | – | – | – | – | ·
Cc1ccc(C)c2[nH]c(=O)c(CN(Cc3ccco3)C(=O)Nc3ccccc3)cc12 | – | – | – | – | – | –
Cn1c(CCN2CCOCC2)nc2cc(NC(=O)COc3ccc(Cl)cc3)ccc21 | – | · | – | – | – | –
Cc1ccc(SCc2cc(=O)n(C)[nH]2)cc1 | – | – | – | – | – | –
Cc1cccc(N(C(=O)c2csnn2)C(C(=O)NCc2ccccc2)c2cccs2)c1 (stereo unspecified) | · | – | – | – | – | –
Cc1cc(C)cc(N(C(=O)c2cccs2)C2C=CS(=O)(=O)C2)c1 (stereo unspecified) | – | – | – | – | – | –
O=C(c1ccco1)N1CCN(C(=O)c2cc(-c3ccccc3)nc3ccccc23)CC1 | – | · | – | – | – | –
S=C(NCCCN1CCOCC1)N1CCN(c2nc(-c3ccccc3)cs2)CC1 | 83 | – | – | – | – | –
Cc1ccc(-n2c(C)cc(C(=O)CN3CCOCC3)c2C)cc1C | 57.0 | – | – | – | – | –
OCCC1CN(Cc2ccc3c(c2)CCO3)CCN1Cc1ccc(F)cc1 (stereo unspecified) | 75.4 | – | – | – | – | –
COc1cccc(CNc2nc(-c3cccnc3)nc3ccccc23)c1 | 76 | – | – | – | – | –
c1ccc(COc2ccc(OCCCN3CCCC3)cc2)cc1 | 100 | – | – | – | – | –

Source: PubChem
